In ChEMBL document CHEMBL1649356, “Triterpenoids from Aglaia abbreviata and their cytotoxic activities” (J Nat Prod, 2010):

Legend:
Format in all cases: functional, cell-based
SMMC-7721 = assay: Cytotoxicity against human SMMC7721 cells after 48 hrs by MTT assay; conditions: SMMC-7721, 48 h
Method in brief: (§1)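 Cells grown in RPMI-1640 or DMEM with 10% FBS, 5% CO2, 37 °C. Adherent cells seeded and allowed 12 h to attach before compound addition; suspension cells seeded just before addition; initial density 1 × 10^5 cells/mL. Compound at 0.1, 1, 10, 100, 500 µM, triplicate, 48 h; doxorubicin positive control. Viability by MTT; IC50 by Reed and Muench method.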

K562 = assay: Cytotoxicity against human K562 cells after 48 hrs by MTT assay; conditions: K562, 48 h; method in brief: as §1
KB = assay: Cytotoxicity against human KB cells after 48 hrs by MTT assay; method in brief: as §1
[1] = Cytotoxicity against human MCF7/ADR cells after 48 hrs by MTT assay; conditions: NCI/ADR-RES; method in brief: as §1
[2] = Cytotoxicity against human KB/VCR cells after 48 hrs by MTT assay; method in brief: as §1
MCF7 = assay: Cytotoxicity against human MCF7 cells after 48 hrs by MTT assay; conditions: MCF7, 48 h; method in brief: as §1

Question: Which results are given for `C=C(C/C=C/C(C)(C)O)[C@H]1CC[C@]2(C)[C@@H]1CC[C@@H]1[C@@]3(C)CCC(=O)C(C)(C)[C@@H]3CC[C@]12C` [AGLAIABBREVIATIN E]?
Answer: IC50 (SMMC-7721): 4200 nM; IC50 (K562): 1800 nM; IC50 (KB): 2700 nM; IC50 [1]: > 10000 nM; IC50 [2]: 830 nM; IC50 (MCF7): > 10000 nM

Question: What does the source list for `CC(=O)O[C@@H]1CC[C@]2(C)[C@H]3CC[C@@H]4[C@@H]([C@@](C)(O)CCCC(C)(C)OO)CC[C@@]4(C)[C@]3(C)CC[C@H]2C1(C)C` [AGLAIABBREVIATIN F]?
Answer: IC50 (SMMC-7721): 1400 nM; IC50 (K562): 460 nM; IC50 (KB): 600 nM; IC50 [1]: 5500 nM; IC50 [2]: 310 nM; IC50 (MCF7): > 10000 nM

Question: Which IC50 (SMMC-7721) does the source give for `CC(=O)O[C@@H]1CC[C@]2(C)[C@H]3CC[C@@H]4[C@@H]([C@]5(C)C=CC(=O)O5)CC[C@@]4(C)[C@]3(C)CC[C@H]2C1(C)C` [AGLAIABBREVIATIN B] here?
Answer: The IC50 was > 10000 nM.

Question: What about the IC50 (K562) of the same compound?
Answer: The IC50 was > 10000 nM.

Question: What about the IC50 (KB) of the same compound?
Answer: The IC50 was > 10000 nM.

Question: What about the IC50 [1] of the same compound?
Answer: The IC50 was > 10000 nM.

Question: And the IC50 [2]?
Answer: The IC50 was > 10000 nM.

Question: What about the IC50 (MCF7) of the same compound?
Answer: Its IC50 is > 10000 nM.

Question: Which IC50 (SMMC-7721) does the source give for `CC(=O)[C@H]1CC[C@]2(C)[C@@H]1CC[C@@H]1[C@@]3(C)CC[C@@H](O)C(C)(C)[C@@H]3CC[C@]12C` [AGLAIABBREVIATIN C] here?
Answer: Its IC50 is > 10000 nM.

Question: What about the IC50 (K562) of the same compound?
Answer: Its IC50 is > 10000 nM.

Question: What about the IC50 (KB) of the same compound?
Answer: The IC50 was > 10000 nM.

Question: And the IC50 [1]?
Answer: Its IC50 is > 10000 nM.

Question: What about the IC50 [2] of the same compound?
Answer: Its IC50 is 1100 nM.

Question: And the IC50 (MCF7)?
Answer: The IC50 was > 10000 nM.

Question: Which results are given for `CC1(C)C=CC[C@@](C)([C@H]2CC[C@]3(C)[C@@H]2CC[C@@H]2[C@@]4(C)CCC(=O)C(C)(C)[C@@H]4CC[C@]23C)O1` [AGLAIABBREVIATIN D]?
Answer: IC50 (SMMC-7721): 2100 nM; IC50 (K562): 1200 nM; IC50 (KB): 1200 nM; IC50 [1]: > 10000 nM; IC50 [2]: 960 nM; IC50 (MCF7): > 10000 nM

Question: Which IC50 (SMMC-7721) does the source give for `CC1(C)C(=O)CC[C@]2(C)[C@H]3CC[C@@H]4[C@@H]([C@]5(C)C=CC(=O)O5)CC[C@@]4(C)[C@]3(C)CC[C@@H]12` [AGLAIABBREVIATIN A] here?
Answer: Its IC50 is > 10000 nM.

Question: And the IC50 (K562)?
Answer: Its IC50 is > 10000 nM.

Question: What about the IC50 (KB) of the same compound?
Answer: Its IC50 is > 10000 nM.

Question: What about the IC50 [1] of the same compound?
Answer: The IC50 was > 10000 nM.

Question: What about the IC50 [2] of the same compound?
Answer: The IC50 was > 10000 nM.

Question: And the IC50 (MCF7)?
Answer: The IC50 was > 10000 nM.

Question: What does the source list for `COc1cccc2c1C(=O)c1c(O)c3c(c(O)c1C2=O)C[C@@](O)(C(=O)CO)C[C@@H]3O[C@H]1C[C@H](N)[C@H](O)[C@H](C)O1` [DOXORUBICIN]?
Answer: IC50 (SMMC-7721): 370 nM; IC50 (K562): 170 nM; IC50 (KB): 12 nM; IC50 [1]: > 10000 nM; IC50 [2]: 450 nM; IC50 (MCF7): 540 nM
